Measured values reported in ChEMBL document CHEMBL1121715, “New antiarrhythmic agents. 4. 1'-(Aminoalkyl)-1,2,3,4-tetrahydronaphthalene-1-spiro-3'-pyrrolidine-2',5'-dione derivatives” (J Med Chem, 1981).

Legend:
Mus musculus [1] = species on record: Mus musculus; experiment: Percentage toxicity measured as loss of righting reflex.; format: organism-based; conditions: in vivo
In short: (§1)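 Mice (groups of 10) were dosed sc with drug in 0.9% saline and watched for 20 min for overt toxicity (ataxia, convulsions, loss of righting reflex, death) before chloroform exposure.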

Mus musculus [2] = species on record: Mus musculus; experiment: Percentage toxicity measured as ataxia.; format: organism-based; conditions: in vivo; in short: as §1
Mus musculus [3] = species on record: Mus musculus; experiment: Percentage toxicity measured as convulsions.; format: organism-based; conditions: in vivo; in short: as §1
Mus musculus [4] = experiment: Protection against chloroform induced arrhythmias in mice after subcutaneous administration at 100 mg/kg dose.; format: functional
In short: (§2)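 Groups of 10 unanesthetized mice got sc injection of drug in 0.9% saline. After 20 min observation they were placed one by one in chloroform-vapor-saturated air. When breathing stopped, the thorax was opened and the heart inspected by eye; coordinated ventricular contractions counted as protected.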

[5] = Percentage toxicity measured as death of mice.; format: organism-based; parameters: concentration or dose not given beside the values; conditions: mouse, in vivo; read-out: Death
Mus musculus [6] = experiment: Protection against chloroform induced arrhythmias was measured in mice after sc administration at given dose; format: functional; in short: as §2
Mus musculus [7] = experiment: Ataxia was measured in mice after sc administration at given dose; format: functional
In short: (§3)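 Mice in groups of 10 received drug sc in 0.9% saline and were watched 20 min for overt toxicity before chloroform exposure. At least three doses were given.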

Mus musculus [8] = experiment: Ataxia was measured in mice after sc administration at given dose.; format: functional; in short: as §3
Mus musculus [9] = experiment: Protection against chloroform induced arrhythmias was measured in mice after sc administration at given dose.; format: functional; in short: as §2
Canis familiaris [10] = experiment: MABP value was measured in anesthetized dog at 0.32+/-0.11 dose.; format: functional, Canis lupus familiaris
Canis familiaris [11] = species on record: Canis familiaris; experiment: The dose at which toxicity was measured.; format: organism-based, Canis lupus familiaris; conditions: dog, in vivo
In short: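 Adult female dogs (6.7–14.5 kg) had two-stage ligation of the left anterior descending coronary artery the day before testing. After control ventricular rate, % ectopic beats and mean arterial pressure were recorded, the drug (HCl salt, isotonic solution) was infused iv without anesthesia at 0.1, 0.5 or 1.0 (mg/kg)/min, mostly 0.5. Infusion continued until the arrhythmia was abolished or cardiovascular/CNS toxicity appeared. Cumulative dose is given in mmol/kg; toxicity included convulsion and P-R prolongation ≥25%.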

Canis familiaris [12] = experiment: % ectopic beats was measured in unanesthetized dog at 0.32+/-0.11 dose; 2+/-2
Canis familiaris [13] = experiment: Ventricular rate was measured in anesthetized dog at 0.32+/-0.11 dose; format: functional, Canis lupus familiaris, Heart; conditions: in the assay text read “unanesthetized” for “anesthetized”
In short: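 Adult female dogs (6.7–14.5 kg) had ventricular arrhythmias from two-stage ligation of the left anterior descending coronary artery the day before. Ventricular rate (bpm) was read at maximal antiarrhythmic effect against cumulative dose.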

[14] = Mus musculus, sc, read-out: ED50

Row | Compound | Loss of righting reflex (Mus musculus [1]) [%] | Ataxia (Mus musculus [2]) [%] | Convulsion (Mus musculus [3]) [%] | Protection (Mus musculus [4]) [%] | mortality [5] [%] | ED50 (Mus musculus [6]) [µmol/kg] | ED50 (Mus musculus [7]) [µmol/kg] | ED50 (Mus musculus [8]) [µmol/kg] | ED50 (Mus musculus [9]; [14]) [µmol/kg] | Protection (Mus musculus [4]; 100 mg/kg) [%] | ED50 (Mus musculus [9]) [µmol/kg] | MABP (Canis familiaris [10]) [mmHg] | Cumulative dose (Canis familiaris [11]) | Ectopic beats (Canis familiaris [12]) [%] | Ventricular rate (Canis familiaris [13]) [beats min-1]
1 | CCN(CC)CCCN1C(=O)CC(c2ccccc2)C1=O (stereo not drawn) | 0 | 0 | 0 | 30 | 0 | – | – | – | – | – | – | – | – | – | –
2 | CN(CCO)CCN1C(=O)CC2(CCCc3ccccc32)C1=O (stereo not drawn) | 0 | 0 | 0 | 30 | 0 | – | – | – | – | – | – | – | – | – | –
3 | CCN(CC)CCCN1C(=O)CC2(CCCc3ccc(C)cc32)C1=O (stereo not drawn) | 0 | 0 | 0 | 70 | 0 | 210 | – | – | – | – | – | – | – | – | –
4 | CCN(CC)C(C)CCN1C(=O)CC2(CCCc3ccc(O)cc32)C1=O (stereo not drawn) | 100 | 100 | 100 | 80 | 20 | 80 | 80 | – | – | – | – | – | – | – | –
5 | CCCC1(c2ccccc2)CC(=O)N(CCN(C)C)C1=O (stereo not drawn) | 0 | 100 | 0 | 40 | 0 | – | – | 270 | 390 | – | – | – | – | – | –
6 | CCN(CC)CCCN1C(=O)CC2(CCCc3ccc(OC(C)C)cc32)C1=O (stereo not drawn) | 0 | 100 | 100 | 90 | 0 | 140 | 110 | – | – | – | – | – | – | – | –
7 | O=C1NC(=O)C(C2CCc3ccccc3C2)N1 (stereo not drawn) | 0 | 0 | 0 | 20 | 0 | – | – | – | – | – | – | – | – | – | –
8 | CN(CCO)CCN1C(=O)CC2(CCc3ccccc3C2)C1=O (stereo not drawn) | 0 | 100 | 40 | 30 | 0 | – | – | – | – | – | – | – | – | – | –
9 | CCN(CC)CCCN1C(=O)CC2(CCCc3ccc(Cl)cc32)C1=O (stereo not drawn) | 0 | 100 | 0 | 90 | 0 | 160 | 110 | – | – | – | – | – | – | – | –
10 | CN(CCO)CCCCN1C(=O)CC2(CCCc3ccccc32)C1=O (stereo not drawn) | 0 | 0 | 0 | 10 | 0 | – | – | – | – | – | – | – | – | – | –
11 | CN(CCO)CCCN1C(=O)CC2(CCCc3ccccc32)C1=O (stereo not drawn) | 0 | 0 | 0 | 30 | 0 | 560 | 760 | – | – | – | – | – | – | – | –
12 | CCN(CC)CCCN1C(=O)CC2(CCCc3cc(OC)ccc32)C1=O (stereo not drawn) | 0 | 100 | – | 40 | 0 | – | – | – | – | – | – | – | – | – | –
13 | CCN(CC)C(C)CCN1C(=O)CC2(CCCc3cc(OC)ccc32)C1=O (stereo not drawn) | 0 | 60 | 0 | 0 | 0 | – | – | – | – | – | – | – | – | – | –
14 | CCN(CC)C(C)CN1C(=O)CC2(CCCc3ccc(O)cc32)C1=O (stereo not drawn) | 0 | 50 | 0 | 60 | 0 | – | – | – | – | – | – | – | – | – | –
15 | COCCN(C)CCCN1C(=O)CC2(CCCc3ccccc32)C1=O (stereo not drawn) | 100 | 100 | 100 | 30 | 0 | – | – | – | – | – | – | – | – | – | –
16 | COc1ccc2c(c1)CCCC21CC(=O)N(CCN(C)C)C1=O (stereo not drawn) | 0 | 100 | 0 | 20 | 0 | – | – | – | – | – | – | – | – | – | –
17 | CCN(CC)CCCCN1C(=O)CC2(CCCc3ccccc32)C1=O (stereo not drawn) | 0 | 100 | 0 | 90 | 0 | 180 | 180 | – | – | – | – | – | – | – | –
18 | CCN(CC)C(C)CN1C(=O)CC2(CCCc3ccccc32)C1=O (stereo not drawn) | 0 | 100 | 100 | 50 | 0 | – | – | – | – | – | – | – | – | – | –
19 | O=C1CC2(CCCc3ccccc32)C(=O)N1CCCN1CCOCC1 (stereo not drawn) | 0 | 100 | 0 | 20 | 0 | – | – | – | – | – | – | – | – | – | –
20 | CCN(CC)CCCN1C(=O)CC2(CCCc3ccccc32)C1=O (stereo not drawn) | 0 | 100 | 0 | 80 | 0 | 200 | 190 | – | – | – | – | – | – | – | –
21 | CCN(CC)CCCCN1C(=O)CC2(CCCc3cc(O)ccc32)C1=O (stereo not drawn) | 0 | 0 | 0 | 70 | 0 | – | – | – | 260 | – | – | – | – | – | –
22 | NCCCCCN1C(=O)CC2(CCCc3ccccc32)C1=O (stereo not drawn) | 0 | 0 | 0 | 20 | 0 | – | – | – | – | – | – | – | – | – | –
23 | CCN(CC)C(C)CCN1C(=O)CC2(CCCc3ccccc32)C1=O (stereo not drawn) | 0 | 100 | 0 | 40 | 0 | – | – | – | – | – | – | – | – | – | –
24 | COc1ccc2c(c1)CCCC21CC(=O)N(CCCN(C)C)C1=O (stereo not drawn) | 0 | 100 | 0 | 0 | 0 | – | – | – | – | – | – | – | – | – | –
25 | CCN(CC)CCCCCN1C(=O)CC2(CCCc3ccccc32)C1=O (racemic) | 0 | 0 | 0 | – | 0 | – | – | – | 240 | 80 | – | – | – | – | –
26 | CCN(CC)CCCCCN1C(=O)CC2(CCCc3ccccc32)C1=O (single isomer, unassigned; (+)) | – | – | – | – | – | – | – | – | – | 50 | 210 | – | – | – | –
27 | CCN(CC)CCCCCN1C(=O)CC2(CCCc3ccccc32)C1=O (single isomer, unassigned; (-)) | – | 100 | 30 | – | – | – | – | – | – | 90 | 160 | – | – | – | –
28 | Cc1cccc(C)c1NC(=O)C(C)N (stereo not drawn) [TOCAINIDE] | 0 | 10 | 0 | 20 | 0 | – | – | 760 | 1300 | – | – | 108 | 0.3 | 2 | 148
